The nature of data set [1]: Inhibition of gamma secretase in mouse Neuro2 cells expressing endogenous levels of amyloid precursor protein assessed as reduction in Abeta42 levels incubated for 18 hrs by sandwich ELISA. In kind it is cell-based. Put shortly: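 IC50 as concentration reducing Aβ42 by 50%; mean of at least 2 determinations; mouse assay.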
In general terms: In an ELISA, binding on a coated surface is turned into a signal by an enzyme label.

The target of the next data set is Gamma-secretase. Description: Inhibition of gamma secretase in human SKNBE2 cells expressing human APP695 assessed as reduction in Abeta42 levels incubated for 18 hrs by sandwich ELISA.
Data set [2] has as its target Gamma-secretase (Homo sapiens) (UniProt Q96BI3+Q9NZ42+Q8WW43+P49768+Q92542+P49810). In words: Inhibition of gamma secretase in human SKNBE2 cells expressing human APP695 assessed as increase in Abeta38 levels at 10 uM incubated for 18 hrs by sandwich ELISA. In kind it is cell-based. Set-up: scale not given: the % may be the effect or the level left.
Data set [3] is described as follows: Drug concentration in mouse plasma at 30 mg/kg, po measured after 4 hrs by LC/MS/MS method. In kind it is ADME, organism-based. The method, boiled down:
(§1)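 Mice dosed orally at 30 mg/kg; plasma and brain sampled 4 h post-dose; compound quantified by qualified research LC–MS/MS; brain/plasma ratio at 4 h.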

For data set [4], the system named is Mus musculus. Description: In vivo inhibition of gamma secretase in mouse increase in Abeta38 levels in brain at 30 mg/kg, po measured after 4 hrs relative to control. Set-up: scale not given: the % may be the effect or the level left.
A short description of data set [5]: Fraction of unbound in rat brain.
Data set [6] has as its system Mus musculus. Description: In vivo inhibition of gamma secretase in mouse assessed as assessed as reduction in Abeta42 levels in brain at 30 mg/kg, po measured after 4 hrs relative to control. In kind it is functional.
A short description of data set [7]: Free drug concentration in mouse brain. The format is ADME, tissue-based. To be noted: in vivo. The method, boiled down: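 Free brain concentration calculated as fu,b × total brain level (μM), mouse 30 mg/kg p.o., 4 h.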
Data set [8] can be described thus: Drug concentration in mouse brain at 30 mg/kg, po measured after 4 hrs by LC/MS/MS method. The format is ADME, organism-based. To be noted: read-out: Drug uptake. The method, boiled down: as §1

With `COc1cc2[nH]c(-c3nc4n(n3)CCCC4c3ccccc3C(F)(F)F)cc2cc1C#N` (racemic), the IC50 – broadly, the concentration needed to halve the response being measured – in data set [1] worked out at 166 nM; at Gamma-secretase it was 107 nM.
As for `N#CCCNc1cc(Cc2c(Cl)cccc2Cl)nc(Nc2ccc(C#N)cc2)n1`, the IC50 in data set [1] came out at 680 nM. In addition, the Activity in data set [2] was determined as 242%.
Consider `COc1c(C#N)ccc2[nH]c(-c3cn4c(n3)C(c3ccccc3Cl)CC(C)(O)C4)cc12` (stereo unspecified), for which the IC50 at Gamma-secretase was found to be 22 nM.
With `COc1cc(Nc2cccn3cc(-c4ccc(F)cc4)nc23)ccc1C#N`, the IC50 in [1] was over 10000 nM.
As to `COc1c(C#N)ccc2[nH]c(-c3nc4n(n3)CCCC4c3ccccc3C(F)(F)F)cc12` (racemic), the IC50 in data set [1] is 36 to 38 nM; on Gamma-secretase it was 36 nM.
On to `COc1nc(Nc2cccc3c2nc(-c2cccc(C(F)(F)F)c2)n3C)ccc1-n1cnc(C)c1`, for which the IC50 in data set [1] stood at 7 nM.
For `COc1c(C#N)ccc2[nH]c(-c3nc4n(n3)CCO[C@H]4c3cccc(F)c3C(F)(F)F)cc12`, the values for the concentration at 4 h in data set [3] and in data set [8] were 1.7 µM and 9.6 µM, respectively. Also, the IC50 (in [1]; on Gamma-secretase) was 59 nM in each case. The Activity in the data set on Mus musculus [4] is recorded as 19%. The molecule further showed a Fu in data set [5] of 0.09%. Also, the inhibition in vivo (usually the relative decrease from the control value, in per cent) at 30 mg/kg with Mus musculus [6] worked out at 2%. The “Drug uptake(free)” value in data set [7] was 0.009 µM.
`COc1c(C#N)ccc2[nH]c(-c3cn4c(n3)[C@H](c3ccccc3C(F)(F)F)OCC4)cc12` (single isomer, unassigned): the concentration at 4 h in data set [3] was found to be 8.4 µM; in [8], 16.4 µM. Besides, the IC50 in data set [1] was determined as 19 nM; at Gamma-secretase, 18 nM. In the data set with Mus musculus [4], the Activity is reported as 10%. The molecule further displayed a Fu in data set [5] of 0.21%. The inhibition in vivo at 30 mg/kg in the data set with Mus musculus [6] came out at 73%. For the same molecule, the “Drug uptake(free)” value in data set [7] was found to be 0.034 µM.
Consider `COc1c(C#N)ccc2[nH]c(-c3cn4c(n3)C(c3ccccc3Cl)CC(O)(CO)C4)cc12` (stereo unspecified), for which the IC50 at Gamma-secretase came out at 39 nM.
For `COCc1ccccc1[C@@H]1OCCn2cc(-c3cc4c(OC)c(C#N)ccc4[nH]3)nc21`, the IC50 in [1] amounted to 85 nM; on Gamma-secretase, 110 nM.
For `Cn1c(-c2nc3n(n2)CCCC3c2ccccc2C(F)(F)F)cc2cc(C#N)ccc21` (racemic) the same measures were over 10000 nM and 4000 nM.
Regarding `N#Cc1ccc2[nH]c(-c3nc4n(n3)CCCC4c3ccccc3C(F)(F)F)cc2c1` (racemic), the IC50 in data set [1] was 186 nM; at Gamma-secretase, 117 nM.
In the case of `Cc1cn(-c2ccc3[nH]c(-c4nc(-c5cccc(C(F)(F)F)c5)n(C)n4)cc3c2)cn1`, the IC50 in data set [1] came to 85 nM.
Same read-out and setting: as for `COc1nc(/C=C/c2nc3n(n2)CCC[C@H]3c2ccccc2C(F)(F)F)ccc1-n1cnc(C)c1` [E-2212], the figure is 11 nM.
For the molecule `COc1c(C#N)ccc2[nH]c(-c3cn4c(n3)[C@H](c3ccccc3Cl)O[C@H](C)C4)cc12`, the IC50 at Gamma-secretase came out at 17 nM.
Take `COc1c(C#N)ccc2[nH]c(-c3cn4c(n3)[C@H](c3ccc(F)cc3C)OCC4)cc12`: the concentration at 4 h in data set [3] was found to be 9.2 µM; in data set [8] it was 6.9 µM. For the same molecule, the figures for the 50% inhibitory concentration (IC50) (in data set [1]; at Gamma-secretase) were 16 nM and 23 nM, respectively. For the same molecule, the Activity in the data set on Mus musculus [4] is 122%. In [5], this molecule registered a Fu of 0.23%. The inhibition in vivo at 30 mg/kg with Mus musculus [6] came to 45%. Moreover, in data set [7], the “Drug uptake(free)” value was 0.016 µM.
On to `COc1c(C#N)ccc2[nH]c(-c3cn4c(n3)C(c3ccc(F)cc3C)CCC4)cc12` (racemic), for which the values for the concentration at 4 h in data set [3] and in [8] were 4.5 µM and 1.9 µM, respectively. Besides, the IC50 in [1] was determined as 50 nM; at Gamma-secretase, 112 nM. Besides, in the data set with Mus musculus [4], the Activity worked out at 17%. In addition, the inhibition in vivo at 30 mg/kg in the data set with Mus musculus [6] stood at 51%.
Consider `COc1c(C#N)ccc2[nH]c(-c3cn4c(n3)[C@H](c3cc(C(F)(F)F)ccc3F)OCC4)cc12`, for which the concentration at 4 h in [3] came to 10.6 µM; in data set [8], 16.3 µM. The values for the IC50 (in data set [1]; on Gamma-secretase) were 74 nM and 41 nM, respectively. In addition, the Activity with Mus musculus [4] is recorded as 41%. For the same molecule, the inhibition in vivo at 30 mg/kg with Mus musculus [6] is 35%.
Regarding `CCc1cc(CCC#N)ccc1N1CCc2c(C)nc(Nc3ccc(C#N)cc3)nc21`, the 50% inhibitory concentration (IC50) in data set [1] was 780 nM. Moreover, the Activity in data set [2] came out at 240%.
As to `COc1c(C#N)ccc2[nH]c(-c3nc4n(n3)CCO[C@@H]4c3ccccc3C(F)(F)F)cc12`, the IC50 is 295 nM in data set [1] and 603 nM at Gamma-secretase.
For the molecule `COc1cc(Nc2cccn3cc(-c4ccc(F)cc4)nc23)ccc1-n1cnc(C)c1`, the IC50 in [1] worked out at 182 nM.
Turning to `COc1c(C#N)ccc2[nH]c(-c3cn4c(n3)C(C(C)c3ccc(F)cc3)OCC4)cc12` (stereo unspecified), the IC50 in data set [1] stood at 339 nM; at Gamma-secretase it was 219 nM.
Regarding `COc1c(C#N)ccc2[nH]c(-c3nc4n(n3)CCOC4c3ccccc3C(F)(F)F)cc12` (racemic), the IC50 in [1] came out at 41 nM; on Gamma-secretase it was 72 nM.
Take `COc1c(C#N)ccc2[nH]c(-c3nc4n(n3)CCO[C@H]4c3cccc(F)c3C)cc12`: the concentration at 4 h in data set [3] came to 2.5 µM; in [8], 5.5 µM. Also, the results for the IC50 (in [1]; at Gamma-secretase) were 19 nM and 31 nM, respectively. Also, the Activity with Mus musculus [4] worked out at 60%. In [5], this molecule registered a Fu of 0.17%. Moreover, in the data set on Mus musculus [6], the inhibition in vivo at 30 mg/kg turned out to be 33%. In addition, the “Drug uptake(free)” value in data set [7] worked out at 0.009 µM.
With `N#Cc1ccc(Nc2nc(Cc3c(Cl)cccc3Cl)cc(NCC(O)c3ccccc3)n2)cc1` (stereo unspecified), the IC50 in data set [1] was 1670 nM. In addition, the Activity in [2] was determined as 244%.
As to `COc1c(C#N)ccc2[nH]c(-c3cn4c(n3)[C@H](c3ccccc3Cl)C[C@@H](C)C4)cc12` (racemic), the IC50 at Gamma-secretase was found to be 15 nM.
Turning to `COc1c(C#N)ccc2[nH]c(-c3nc4n(n3)CCCC4c3ccc(F)cc3C)cc12` (racemic), the concentration at 4 h in data set [3] turned out to be 0.75 µM; in data set [8], 0.69 µM. Moreover, the IC50 in data set [1] amounted to 28 nM; on Gamma-secretase, 25 nM. Moreover, in the data set with Mus musculus [4], the Activity was -9%. The inhibition in vivo at 30 mg/kg with Mus musculus [6] is 45%.
In the case of `COc1c(C#N)ccc2[nH]c(-c3cn4c(n3)[C@H](c3ccccc3Cl)O[C@@H](C)C4)cc12`, the IC50 at Gamma-secretase came out at 66 nM.
As to `N#Cc1ccc2cc(-c3nc4n(n3)CCCC4c3ccccc3C(F)(F)F)[nH]c2c1` (racemic), the IC50 in data set [1] stood at 8500 nM; at Gamma-secretase it was 3980 nM.
Take `COc1c(C#N)ccc2[nH]c(-c3nc4n(n3)CCO[C@H]4c3ccc(F)cc3C)cc12`: the concentration at 4 h in data set [3] came out at 1.52 µM; in data set [8], 1.71 µM. Further, the IC50 in data set [1] was 34 nM; on Gamma-secretase it was 32 nM. Further, the Activity in the data set with Mus musculus [4] was -12%. Further, the inhibition in vivo at 30 mg/kg with Mus musculus [6] came out at 5%.
With `COc1c(C#N)ccc2[nH]c(-c3cn4c(n3)[C@H](c3ccccc3Cl)OCC4)cc12`, the concentration at 4 h in data set [3] was found to be 8.3 µM; in data set [8], 23.8 µM. For the same molecule, the IC50 stood at 23 nM in data set [1] and 26 nM at Gamma-secretase. In the data set with Mus musculus [4], the Activity is listed as 61%. Also, the Fu in data set [5] is listed as 0.47%. In the data set on Mus musculus [6], the inhibition in vivo at 30 mg/kg was found to be 60%. In addition, in [7], the “Drug uptake(free)” value was 0.112 µM.
`COc1c(C#N)ccc2[nH]c(-c3nc4n(n3)CCO[C@H]4c3ccccc3C(F)(F)F)cc12`: the concentration at 4 h in [3] was found to be 5.4 µM; in data set [8], 10.5 µM. The concentration for half-maximal inhibition (IC50) in data set [1] worked out at 42 nM; at Gamma-secretase it was 45 nM. For the same molecule, the Activity with Mus musculus [4] was found to be 39%. Moreover, the inhibition in vivo at 30 mg/kg in the data set on Mus musculus [6] is 46%.
On to `COc1c(C#N)ccc2[nH]c(-c3cn4c(n3)[C@@H](c3ccccc3C(F)(F)F)OCC4)cc12`, for which the IC50 in data set [1] stood at 251 nM; at Gamma-secretase it was 347 nM.
The corresponding values for `COc1c(C#N)ccc2[nH]c(-c3nc4n(n3)CCO[C@H]4c3cc(C(F)(F)F)ccc3F)cc12` are 107 nM and 98 nM.
Take `Cc1cn(-c2ccc3[nH]c(-c4nc5n(n4)CCCC5c4ccccc4C(F)(F)F)cc3c2)cn1` (stereo unspecified): in [1], the IC50 was determined as 46 nM.
Same read-out and setting: as for `COc1cc(/C=C/c2nc3n(n2)CCC[C@H]3c2ccccc2C(F)(F)F)ccc1C#N`, the figure is 275 nM.
For the molecule `COc1c(C#N)ccc2[nH]c(-c3cn4c(n3)[C@H](c3c(F)cccc3C(F)(F)F)OCC4)cc12`, the concentration at 4 h in data set [3] was 11.3 µM; in [8], 18.7 µM. Also, the IC50 in data set [1] was determined as 42 nM; on Gamma-secretase, 36 nM. The Activity with Mus musculus [4] was 136%. The inhibition in vivo at 30 mg/kg with Mus musculus [6] worked out at 40%.
